Activity calls are given as the source filed them. No cut-off for these calls is given here.
Key:
[1] = Displacement of [3H]DADLE from human recombinant delta2 opioid receptor
[2] = target: T1, 5-hydroxytryptamine receptor 1A (Homo sapiens, UniProt P08908); experiment: Displacement of [3H]8-OH-DPAT from human 5HT1A receptor expressed in CHO cells by liquid scintillation counting; type: cell-based
T1 sequence (P08908 whole entry): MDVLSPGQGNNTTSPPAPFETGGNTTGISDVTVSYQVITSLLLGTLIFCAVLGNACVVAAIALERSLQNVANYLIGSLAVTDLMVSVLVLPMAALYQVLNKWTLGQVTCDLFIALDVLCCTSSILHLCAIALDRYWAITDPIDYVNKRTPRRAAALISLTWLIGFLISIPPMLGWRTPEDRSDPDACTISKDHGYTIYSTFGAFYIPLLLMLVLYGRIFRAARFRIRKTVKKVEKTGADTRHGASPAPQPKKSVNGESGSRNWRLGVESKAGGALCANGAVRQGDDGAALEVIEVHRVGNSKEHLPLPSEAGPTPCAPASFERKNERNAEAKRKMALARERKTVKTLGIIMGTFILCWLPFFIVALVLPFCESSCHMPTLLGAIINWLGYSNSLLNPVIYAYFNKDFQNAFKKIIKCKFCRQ
Procedure, shortened: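 CHO-cell membranes with human 5-HT1A were incubated with 0.25 nmol/L [3H]8-OH-DPAT (final) for 60 min at 27 °C. Buffer: 50 mM Tris-HCl, 10 mM MgSO4, 0.5 mM EDTA, 0.1% ascorbic acid, pH 7.4. Compound came from 270 μmol/L DMSO stock, diluted in buffer. Filtration was through GF/C presoaked in 0.3% polyethyleneimine, with two cold Tris washes. Run in duplicate or triplicate; percent inhibition of binding calculated.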

[3] = target: T1, 5-hydroxytryptamine receptor 1A; experiment: Agonist activity at human cloned 5HT1A receptor expressed in CHO cells assessed as stimulation of [35S]GTPgammaS binding after 30 mins by liquid scintillation counting; type: functional, cell-based
Procedure, shortened: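 Membranes from CHO cells expressing human 5-HT1A were diluted in 20 mM HEPES/3 mM MgCl2/120 mM NaCl, pH 7.4. They were preincubated with 20 μM GDP and test drug for 20 min at 30 °C, then held on ice for 15 min. [35S]GTPγS (100 pM) was added for 30 min at 30 °C. Samples were filtered, washed with cold HEPES/MgCl2 buffer, and bound radioactivity counted; EC50 and Emax reported.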

[4] = target: T2, 5-hydroxytryptamine receptor 3A (Cavia porcellus) (UniProt O70212); experiment: Inhibition of 5HT3 receptor-mediated contraction of guinea pig ileum at 0.1 umol/L after 20 mins relative to control; type: tissue-based
T2 sequence (whole entry): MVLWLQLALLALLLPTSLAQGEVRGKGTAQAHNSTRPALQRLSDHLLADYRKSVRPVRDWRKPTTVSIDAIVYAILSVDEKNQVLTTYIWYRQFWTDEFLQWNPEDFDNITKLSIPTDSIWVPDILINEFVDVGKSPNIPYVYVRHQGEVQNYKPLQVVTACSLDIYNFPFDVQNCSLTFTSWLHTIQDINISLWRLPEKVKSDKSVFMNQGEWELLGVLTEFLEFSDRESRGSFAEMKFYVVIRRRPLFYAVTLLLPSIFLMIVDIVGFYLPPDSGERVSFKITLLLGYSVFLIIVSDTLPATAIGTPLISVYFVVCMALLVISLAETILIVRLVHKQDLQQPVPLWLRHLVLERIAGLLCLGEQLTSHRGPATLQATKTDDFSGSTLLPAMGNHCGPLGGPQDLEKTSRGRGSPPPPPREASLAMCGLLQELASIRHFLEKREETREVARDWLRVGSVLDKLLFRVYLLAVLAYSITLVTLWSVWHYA
Procedure, shortened: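 Ileum strips in Tyrode solution at 37 °C, gassed 5% CO2/95% O2, isotonic contractions under 1 g load. After at least 3 stable contractions to 10 μM 2-methyl-5-HT, tissue exposed to compound or DMSO vehicle for 20 min, then 10 μM 2-methyl-5-HT re-added; contraction expressed as % inhibition of control.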

[5] = Ratio of drug level in brain to blood in Sprague-Dawley rat at 3 mg/kg, po after 4 hrs; type: ADME, organism-based; parameters: dose 3 mg/kg, route oral
Procedure, shortened: (§1)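 Rats dosed 3 mg/kg orally; total compound levels measured in brain and blood at 2, 4 and 8 h, brain/blood ratio derived. Mean ± SD of three rats.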

[6] = Drug level in Sprague-Dawley rat brain at 3 mg/kg, po after 8 hrs by HPLC analysis; type: ADME, organism-based; parameters: dose 3 mg/kg, route oral; conditions: read-out: Drug uptake
Procedure, shortened: (§2)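 Total compound concentration was measured in brain and blood at 2, 4 and 8 h after a single oral 3 mg/kg dose. Brain/blood ratio was also derived. Values are mean ± SD of three rats.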

[7] = Drug level in Sprague-Dawley rat blood at 3 mg/kg, po after 8 hrs by HPLC analysis; type: ADME, organism-based; parameters: dose 3 mg/kg, route oral; conditions: whole blood, read-out: Drug uptake; procedure, shortened: as §2
[8] = Ratio of drug level in brain to blood in Sprague-Dawley rat at 3 mg/kg, po after 8 hrs; type: ADME, organism-based; parameters: dose 3 mg/kg, route oral; procedure, shortened: as §1
[9] = system: Rattus norvegicus; experiment: Induction of 5HT1A receptor-mediated lower lip retraction behavior in rat at 10 mg/kg, iv after 30 mins; type: functional, organism-based; parameters: dose 10 mg/kg
Procedure, shortened: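 Rats were conditioned to test procedures over 2 weeks and acclimated to the test cage for 1 h. Vehicle was saline containing diluted HCl. Lower lip retraction and flat body posture were scored on a 0–3 scale at 5, 10, 20 and 30 min after dosing.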

[10] = target: T3, Adrenergic receptor alpha-1 (Rattus norvegicus, UniProt P15823+P23944+P43140); experiment: Inhibition of rat alpha1 adrenergic receptor
[11] = target: D(2) dopamine receptor (Homo sapiens, UniProt P14416); experiment: Inhibition of human dopamine D2 receptor
D(2) dopamine receptor, sequence (P14416 whole entry): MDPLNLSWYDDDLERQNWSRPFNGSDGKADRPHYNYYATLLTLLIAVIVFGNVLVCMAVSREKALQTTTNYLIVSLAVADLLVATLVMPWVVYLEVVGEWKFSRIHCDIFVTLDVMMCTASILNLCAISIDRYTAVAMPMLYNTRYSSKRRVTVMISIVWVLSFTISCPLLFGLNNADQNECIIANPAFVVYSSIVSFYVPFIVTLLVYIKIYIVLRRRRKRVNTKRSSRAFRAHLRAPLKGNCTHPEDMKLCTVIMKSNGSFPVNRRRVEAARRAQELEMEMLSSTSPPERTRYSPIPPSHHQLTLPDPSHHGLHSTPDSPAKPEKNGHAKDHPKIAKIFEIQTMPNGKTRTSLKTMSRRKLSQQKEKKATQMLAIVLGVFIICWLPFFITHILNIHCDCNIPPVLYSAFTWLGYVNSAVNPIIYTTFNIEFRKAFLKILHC

[12] = target: 5-hydroxytryptamine receptor 2A (Rattus norvegicus, UniProt P14842); experiment: Inhibition of rat 5HT2 receptor
5-hydroxytryptamine receptor 2A, sequence (P14842 whole entry): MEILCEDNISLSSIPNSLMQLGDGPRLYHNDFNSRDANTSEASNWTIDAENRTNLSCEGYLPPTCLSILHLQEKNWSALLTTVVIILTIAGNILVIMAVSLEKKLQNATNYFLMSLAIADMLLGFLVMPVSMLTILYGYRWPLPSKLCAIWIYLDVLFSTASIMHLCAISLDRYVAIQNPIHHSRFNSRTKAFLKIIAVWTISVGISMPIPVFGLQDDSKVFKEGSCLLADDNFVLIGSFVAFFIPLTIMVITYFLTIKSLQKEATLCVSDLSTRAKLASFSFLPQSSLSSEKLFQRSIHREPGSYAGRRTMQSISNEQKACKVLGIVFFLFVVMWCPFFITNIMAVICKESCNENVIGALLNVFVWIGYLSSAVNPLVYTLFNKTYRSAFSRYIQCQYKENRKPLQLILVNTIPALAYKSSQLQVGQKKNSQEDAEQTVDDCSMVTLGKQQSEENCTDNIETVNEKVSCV

[13] = target: 5-hydroxytryptamine receptor 4 (Cavia porcellus, UniProt O70528); experiment: Inhibition of guinea pig 5HT4 receptor
5-hydroxytryptamine receptor 4, sequence (O70528 whole entry): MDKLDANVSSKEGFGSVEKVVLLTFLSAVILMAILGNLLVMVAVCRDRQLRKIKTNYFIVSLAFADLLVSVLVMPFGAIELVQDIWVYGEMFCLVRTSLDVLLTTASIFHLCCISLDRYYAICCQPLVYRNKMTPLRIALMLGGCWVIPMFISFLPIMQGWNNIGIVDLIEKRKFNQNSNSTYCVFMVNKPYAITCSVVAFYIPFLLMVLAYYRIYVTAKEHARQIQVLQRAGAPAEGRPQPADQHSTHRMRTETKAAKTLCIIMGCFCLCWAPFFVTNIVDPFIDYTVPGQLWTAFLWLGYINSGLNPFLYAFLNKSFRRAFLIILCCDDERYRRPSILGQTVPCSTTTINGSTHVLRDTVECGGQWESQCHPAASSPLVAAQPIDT

[14] = target: T3, Adrenergic receptor alpha-1; experiment: Displacement of [3H]prazosin from rat cerebral cortex alpha1 adrenergic receptor; type: tissue-based
[15] = target: Adrenergic receptor alpha-2 (Rattus norvegicus, UniProt P22086+P19328+P22909); experiment: Displacement of [3H]RX821002 from rat cerebral cortex alpha2 adrenergic receptor; type: tissue-based
[16] = target: Histamine H1 receptor (Homo sapiens, UniProt P35367); experiment: Displacement of [3H]pyrilamine from human recombinant histamine H1 receptor
Histamine H1 receptor, sequence (P35367 whole entry): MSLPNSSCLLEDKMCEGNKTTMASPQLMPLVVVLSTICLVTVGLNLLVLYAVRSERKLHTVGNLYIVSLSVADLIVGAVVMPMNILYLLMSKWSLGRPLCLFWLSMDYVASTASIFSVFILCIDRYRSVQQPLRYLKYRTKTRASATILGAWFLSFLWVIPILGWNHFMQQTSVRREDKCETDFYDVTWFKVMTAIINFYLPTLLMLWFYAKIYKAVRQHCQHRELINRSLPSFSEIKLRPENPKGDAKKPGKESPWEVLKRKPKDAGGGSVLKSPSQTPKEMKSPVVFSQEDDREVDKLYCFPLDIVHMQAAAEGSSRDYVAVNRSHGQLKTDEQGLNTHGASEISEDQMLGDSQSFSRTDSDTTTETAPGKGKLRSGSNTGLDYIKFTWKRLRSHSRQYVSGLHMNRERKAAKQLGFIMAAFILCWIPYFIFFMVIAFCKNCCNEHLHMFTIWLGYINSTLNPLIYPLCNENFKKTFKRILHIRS

[17] = target: Muscarinic acetylcholine receptor M1 (Homo sapiens, UniProt P11229); experiment: Displacement of [3H]pirenzepine from human recombinant muscarinic M1 receptor
Muscarinic acetylcholine receptor M1, sequence (P11229 whole entry): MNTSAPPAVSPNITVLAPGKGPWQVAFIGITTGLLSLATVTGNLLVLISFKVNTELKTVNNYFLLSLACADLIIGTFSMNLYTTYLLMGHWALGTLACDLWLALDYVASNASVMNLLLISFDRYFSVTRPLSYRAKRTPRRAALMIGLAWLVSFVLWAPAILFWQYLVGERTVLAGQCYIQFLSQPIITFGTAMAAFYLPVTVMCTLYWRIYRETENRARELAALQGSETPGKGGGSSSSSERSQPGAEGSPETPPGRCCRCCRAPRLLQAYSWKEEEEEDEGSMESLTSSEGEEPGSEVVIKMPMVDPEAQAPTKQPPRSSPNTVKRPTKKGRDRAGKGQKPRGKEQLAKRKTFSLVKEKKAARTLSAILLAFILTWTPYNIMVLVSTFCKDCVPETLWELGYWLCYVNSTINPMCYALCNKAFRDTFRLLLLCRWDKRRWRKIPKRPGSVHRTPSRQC

[18] = target: Mu-type opioid receptor (Homo sapiens, UniProt P35372); experiment: Displacement of [3H]DAMGO from human recombinant mu opioid receptor
Mu-type opioid receptor, sequence (P35372 whole entry): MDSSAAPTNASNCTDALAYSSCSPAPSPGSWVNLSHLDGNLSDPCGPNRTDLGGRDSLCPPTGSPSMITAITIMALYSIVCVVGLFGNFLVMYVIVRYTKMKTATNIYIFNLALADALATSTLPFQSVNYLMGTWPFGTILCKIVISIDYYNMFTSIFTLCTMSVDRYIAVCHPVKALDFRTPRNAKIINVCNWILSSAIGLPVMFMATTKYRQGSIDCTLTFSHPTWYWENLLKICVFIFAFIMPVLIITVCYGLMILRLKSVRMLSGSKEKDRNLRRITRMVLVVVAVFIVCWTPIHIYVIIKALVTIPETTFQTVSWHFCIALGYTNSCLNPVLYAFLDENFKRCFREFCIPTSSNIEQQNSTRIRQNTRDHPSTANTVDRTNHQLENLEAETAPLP

[19] = target: T1, 5-hydroxytryptamine receptor 1A; experiment: Displacement of 8-hydroxy-[3H]DPAT from human recombinant 5HT1A receptor
[20] = target: 5-hydroxytryptamine receptor 1B (Rattus norvegicus, UniProt P28564); experiment: Displacement of [125I]CYP from rat cerebral cortex 5HT1B receptor in presence of 30 uM propranolol; type: tissue-based
5-hydroxytryptamine receptor 1B, sequence (P28564 whole entry): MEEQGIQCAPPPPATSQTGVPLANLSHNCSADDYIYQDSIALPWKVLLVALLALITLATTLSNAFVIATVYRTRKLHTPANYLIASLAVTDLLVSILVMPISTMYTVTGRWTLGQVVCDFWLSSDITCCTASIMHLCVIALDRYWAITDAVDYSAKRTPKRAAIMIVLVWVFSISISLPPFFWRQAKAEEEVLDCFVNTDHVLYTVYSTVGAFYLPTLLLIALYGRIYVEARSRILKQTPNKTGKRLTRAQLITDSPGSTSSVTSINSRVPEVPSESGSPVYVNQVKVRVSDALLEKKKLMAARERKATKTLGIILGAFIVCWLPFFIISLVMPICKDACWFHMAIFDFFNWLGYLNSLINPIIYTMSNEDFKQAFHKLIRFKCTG

[21] = target: 5-hydroxytryptamine receptor 6 (Homo sapiens, UniProt P50406); experiment: Displacement of [3H]LSD from human recombinant 5HT6 receptor
5-hydroxytryptamine receptor 6, sequence (P50406 whole entry): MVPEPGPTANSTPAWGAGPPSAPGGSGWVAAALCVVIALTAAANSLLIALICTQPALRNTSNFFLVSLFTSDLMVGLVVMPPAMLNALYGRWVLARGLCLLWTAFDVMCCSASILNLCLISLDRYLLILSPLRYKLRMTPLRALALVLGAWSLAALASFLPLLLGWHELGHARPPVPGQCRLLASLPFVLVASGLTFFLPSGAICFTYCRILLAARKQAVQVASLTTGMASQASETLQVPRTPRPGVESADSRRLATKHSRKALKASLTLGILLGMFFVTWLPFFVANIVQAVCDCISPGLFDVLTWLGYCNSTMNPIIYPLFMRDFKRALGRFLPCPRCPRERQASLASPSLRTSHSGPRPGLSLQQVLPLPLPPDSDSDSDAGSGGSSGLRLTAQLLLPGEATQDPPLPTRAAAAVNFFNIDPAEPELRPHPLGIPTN

[22] = target: Sodium-dependent dopamine transporter (Homo sapiens, UniProt Q01959); experiment: Displacement of [3H]BTCP from human recombinant DAT
Sodium-dependent dopamine transporter, sequence (Q01959 whole entry): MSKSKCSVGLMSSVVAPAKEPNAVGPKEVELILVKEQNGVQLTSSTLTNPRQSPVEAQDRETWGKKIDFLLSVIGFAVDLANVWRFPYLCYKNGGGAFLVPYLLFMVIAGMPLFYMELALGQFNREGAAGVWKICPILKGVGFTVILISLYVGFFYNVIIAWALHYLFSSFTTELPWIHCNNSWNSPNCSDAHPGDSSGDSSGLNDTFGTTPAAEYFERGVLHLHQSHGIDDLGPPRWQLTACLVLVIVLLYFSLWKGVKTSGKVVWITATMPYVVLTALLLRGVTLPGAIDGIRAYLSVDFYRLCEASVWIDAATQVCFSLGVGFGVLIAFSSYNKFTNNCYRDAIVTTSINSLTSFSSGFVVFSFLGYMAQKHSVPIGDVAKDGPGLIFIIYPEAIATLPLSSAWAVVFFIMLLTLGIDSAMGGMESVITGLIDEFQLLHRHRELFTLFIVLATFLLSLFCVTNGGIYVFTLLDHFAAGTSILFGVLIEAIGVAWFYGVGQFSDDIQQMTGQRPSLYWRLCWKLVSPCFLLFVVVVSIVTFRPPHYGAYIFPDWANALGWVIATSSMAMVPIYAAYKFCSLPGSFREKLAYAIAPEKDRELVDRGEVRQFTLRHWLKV

- IC50 [1]: > 1000 nM
- IC50 [2]: 1.4 nM
- EC50 [3]: 22.3 nM
- inhibition [4]: 70.4%
- Kp at 4 h [5]: 4.4
- concentration at 8 h [6]: 56.4 nM
- concentration at 8 h [7]: 9.97 nM
- Kp at 8 h [8]: 6.54
- IC50 [10]: > 0.1 µM
- IC50 [11]: > 100 nM
- IC50 [12]: 100 nM
- IC50 [13]: > 1000 nM
- IC50 [14]: 1 ×10⁻⁶ mol/L
- IC50 [15]: > 1 ×10⁻⁶ mol/L
- IC50 [16]: 1000 nM
- IC50 [17]: > 1000 nM
- IC50 [18]: > 1000 nM
- IC50 [19]: > 1.36 nM
- IC50 [20]: > 1000 nM
- IC50 [21]: > 1000 nM
- IC50 [22]: > 1000 nM
Structure (SMILES): Nn1c(CCCCN2CCN(c3ccc4ccccc4n3)CC2)nc2c(c1=O)CCCC2
- Activity [9]: Active

Source: ChEMBL document CHEMBL1275331, “Discovery of a novel 5-HT(3) antagonist/5-HT(1A) agonist 3-amino-5,6,7,8-tetrahydro-2-{4-[4-(quinolin-2-yl)piperazin-1-yl]butyl}quinazolin-4(3H)-one (TZB-30878) as an orally bioavailable agent for irritable bowel syndrome” (J Med Chem, 2010)
